MrgX1 antag – antagonists of human MrgX1 receptor, primary screen, HEK293 cells, Fluo-4 calcium flux; B-score at 10 µM; BAM8-22 antagonism; stronger effect = lower value; hit rate 1.3% among 310,000; Mas-related G-protein coupled receptor member X1 (Homo sapiens), Q96LB2;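 active means calcium-response B-score plate-corrected more than 3 library SD below zero, starting fluorescence within 5 deviations, no agonist response on first addition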;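 further: peak minus trough fluorescence over baseline after final BAM8-22 challenge near maximal dose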
RGS4 pot – RGS4 potentiators or activators, primary screen, cell-based, HEK293 M3R inducible RGS4, calcium flux; carbachol calcium flux Fluo4; stronger effect = lower value; B-score at 10 µM; hit rate 0.92% among 310,000;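 active means B-score of the integrated calcium signal more than 4 SD below the library mean, with starting fluorescence not abnormally high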;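 further: negative B-score means reduced calcium response which marks RGS4 activation or potentiation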
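Also added: carbachol at ECmax as muscarinic agonist stimulus; Assay system: HEK293 cells with stable M3R and inducible RGS4; Timing: overnight RGS4 induction, 30 min dye load 37 °C, 20 min compound RT; Measured by: Fluo4-AM (2 µM) calcium-flux fluorescence, kinetic read.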
RGS4 inh – RGS4 inhibitors, primary screen, cell-based, HEK293 M3R inducible RGS4, calcium flux; Fluo-4 calcium flux; stronger effect = higher value; triggered by carbachol at its EC20; B-score at 10 µM; Regulator of G-protein signaling 4 (Homo sapiens), P49798; AID 463165, 2010; hit rate 0.45% among 310,000;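 active means B-score, a plate-corrected calcium signal, over three deviations above library mean, with baseline fluorescence within five deviations of library mean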;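 further: RGS4 expression induced by doxycycline in cells with stable M3 receptor; B-score is computed from the integrated fluorescence ratio over baseline after carbachol; higher B-score means a larger calcium signal and so more RGS4 inhibition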
Target sequence (P49798 whole entry, looked up): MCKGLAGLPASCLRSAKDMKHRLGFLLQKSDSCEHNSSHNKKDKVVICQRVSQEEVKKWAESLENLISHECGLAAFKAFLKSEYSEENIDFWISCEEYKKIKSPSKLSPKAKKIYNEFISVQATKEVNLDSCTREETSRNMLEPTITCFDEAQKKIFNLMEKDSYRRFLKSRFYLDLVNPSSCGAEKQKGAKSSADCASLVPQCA
MrgX1 PAM – positive allosteric modulators of MrgX1, primary screen, HEK293 cells, Fluo-4 calcium flux. Mas-related G-protein coupled receptor member X1 (Homo sapiens), Q96LB2. B-score at 10 µM. hit rate 0.63% among 310,000. FDSS; stronger effect = higher value;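 active means plate-corrected calcium response at least 3 library SD above typical, normal starting fluorescence, not activating the receptor alone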;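 further: compound read alongside a low EC10 to EC30 dose of BAM8-22 agonist; peak minus trough fluorescence over baseline measured at the second addition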
MrgX1 ag – agonists of human MrgX1 receptor, primary screen, HEK293 cells, Fluo-4 calcium flux; hit rate 0.44% among 310,000; B-score at 10 µM; Fluo-4 calcium fluorescence, agonist mode; stronger effect = higher value;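 active means calcium response B-score plate-corrected fluorescence ratio at least 3 library SD, with starting fluorescence B-score inside 5 SD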
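Material: HEK293 cells stably expressing human MrgX1 receptor | Quantity: 15,000 cells per well | Times: Cells plated overnight, dye loaded 0.5 h 37 °C, 0.5 h room temperature | Measured by: Kinetic Fluo-4 NW fluorescence of intracellular calcium | Control set: Positive and negative controls per plate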
An asterisk follows results filed as active; i = inactive; . = not tested or not shown. Only some compounds are listed: those with a hit (about 3.5% of all), similar ones and a draw of the others.

SMILES	MrgX1 antag	RGS4 pot	RGS4 inh	MrgX1 PAM	MrgX1 ag
CCCCc1cc(=O)oc2cc(C)cc(OCC(=O)NCc3ccncc3)c12	i	i	i	7.22*	i
COc1ccc(C(C(=O)NCC2CCCO2)N(C(=O)CNC(=O)c2cccs2)c2ccc(C)cc2)cc1OC (stereo not drawn)	i	i	i	i	i
CC1=CC(=O)c2ccccc2C1=O	i	i	i	i	i
NS(=O)(=O)c1cc(C(=O)NC2CCSc3ccccc32)ccc1Cl (stereo not drawn)	i	i	i	i	61.6*
N#Cc1c2ccc(O)cc2n2ccccc12	i	i	i	i	46.1*
CC(=O)NC1C(Oc2cccc(C)c2)OC2COC(c3ccco3)OC2C1O (stereo not drawn)	i	-7.34*	i	i	i
CCC(=O)Nc1ccc(S(=O)(=O)N2CCOCC2)cc1	i	i	i	i	i
CCOc1ccc(NC(=O)CN(C)C(=O)c2cc(-c3ccc(OC)cc3)nc3ccccc23)cc1OCC	i	-8.01*	i	i	i
C=CCn1c(SCC(=O)N2CCOCC2)nnc1C(C)NC(=O)c1ccccc1 (stereo not drawn)	-5.36*	i	i	i	i
Nc1cc(=O)[nH]c(SCC(=O)Nc2ccccc2Sc2ccccc2)n1	i	i	i	i	i
CCOC(=O)N1CCN(C(=O)c2ccc(Cn3c(=S)[nH]c4ccc(Br)cc4c3=O)cc2)CC1	-5.6*	i	i	i	i
CCC(C)(C)NC(=O)/C=C/c1cnc2ccccc2n1	-4.75*	i	i	i	i
Cc1cc(Cn2nc(C(=O)NCC3CC3)cc2-c2ccccc2)on1	i	i	i	i	i
CNC(=O)Nc1cc(C(F)(F)F)cc(C(F)(F)F)c1	i	i	i	i	i
CCn1cc(C(=O)N(C)CC(OC)OC)c(=O)c2cc(S(=O)(=O)N3CCOCC3)ccc21	i	i	i	i	i
Cc1ccc(NC(=O)CCCNC(=O)c2ccc(Cl)cc2)c(O)c1	i	i	i	i	i
O=C(N/N=C/c1cc([N+](=O)[O-])ccc1O)c1cc(-c2ccccc2)nc2ccccc12	-6.04*	i	i	i	i
CCOC(=O)c1c(C)nc2c(c1-c1cc(OC)ccc1OC)C(=O)c1ccccc1-2	i	i	i	i	i
COc1ccc(/C=C(\C#N)c2nc3ccccc3[nH]2)cc1O	.	i	i	.	.
CCNCCC(=O)N1c2ccccc2Sc2ccc(C(F)(F)F)cc21	i	-7.87*	i	i	30.7*
O/N=C/c1cn(-c2ccccc2)nc1-c1ccc2c(c1)OCCO2	i	i	i	i	i
O=C(/C(=C(\[O-])c1ccccc1)[n+]1ccc2ccccc2c1)c1ccc([N+](=O)[O-])cc1	-5.65*	i	i	i	i
CCOc1cc(/C=C(\C#N)C(=O)Nc2cccc(C(=O)O)c2)ccc1OCc1ccccc1Cl	i	-8.57*	i	i	i
Cc1onc(-c2ccccc2Cl)c1C(=O)NNC(=O)c1cccc(F)c1	i	i	i	i	i
CSc1nc(NCc2ccco2)c2c3c(sc2n1)CN(C)CC3	-4.7*	-7.68*	i	i	i
Cc1cccn2c(=O)c3cc(C(=O)NC4CCS(=O)(=O)C4)n(Cc4ccccc4)c3nc12 (stereo not drawn)	i	i	i	i	i
O/N=C/c1cc(Br)ccc1OCc1ccccc1F	-7.38*	i	i	i	i

High-throughput results as filed in PubChem.
